From ChEMBL document CHEMBL1128395, “Design and synthesis of novel inhibitors of HIV-1 reverse transcriptase” (J Med Chem, 1995)

Experiments:
[1] = target: Human immunodeficiency virus type 1 reverse transcriptase (Human immunodeficiency virus 1, UniProt Q72547); assay: Inhibitory activity against HIV-1 Reverse transcriptase
Summary of the method: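 Cell-free HIV-1 reverse transcriptase inhibition assay, with TIBO and BI-RG-587 run as reference inhibitors. IC50 is the inhibitor concentration giving 50% enzyme inhibition, taken as the mean of at least two independent assays.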

[2] = tested on: MT4; assay: Compound was evaluated for effective concentration required to achieve 50% protection of MT-4 cells against cytopathic effect of HIV-1; assay type: functional, cell-based; conditions: Homo sapiens

| SMILES | IC50 [1] | EC50 [2] |
| --- | --- | --- |
| CC(=O)OCCOCn1c2c(c(=O)[nH]c1=O)C(c1ccccc1)Nc1ccccc1S2 (configuration not stated) | > 100 µM | – |
| Cc1c(O)nc(O)nc1Sc1ccccc1 | – | > 250 µM |
| CC(=O)OCCOCn1c2c(c(=O)[nH]c1=O)C(=O)Nc1ccccc1S2 | > 100 µM | – |
| CCOCn1c2c(c(=O)[nH]c1=O)CNc1ccccc1S2 | 50.2 µM | – |
| O=c1[nH]c(=O)n(COCCO)c2c1C(c1ccc([N+](=O)[O-])cc1)Nc1ccccc1S2 (configuration not stated) | > 100 µM | – |

More lines, main results first:

| IC50 [1] | SMILES | EC50 [2] |
| --- | --- | --- |
| > 100 µM | O=c1[nH]c2c(c(=O)[nH]1)CNc1ccccc1S2 [PYRIMIDOBENZOTHIAZEPINE] | – |
| > 100 µM | CC(=O)OCCOCn1c2c(c(=O)n(C)c1=O)CNc1ccccc1S2 | – |
| 11.5 µM | CC(=O)OCCOCn1c2c(c(=O)[nH]c1=O)CNc1ccccc1S2 | – |
| 0.64 µM | CCOCCOCn1c2c(c(=O)[nH]c1=O)CNc1ccccc1S2 | – |
| > 100 µM | O=c1[nH]c(=O)n(COCCO)c2c1C(c1ccccc1)Nc1ccccc1S2 (configuration not stated) | – |
| 14.7 µM | CC(=O)OCCOCn1c2c(c(=O)[nH]c1=O)CN(C)c1ccccc1S2 | – |
| > 100 µM | O=c1[nH]c(=O)n(COCCO)c2c1CNc1ccccc1S2 | – |
